This note sets out measurements from ChEMBL document CHEMBL4837219, “Chemical modification of NSC12 leads to a specific FGF-trap with antitumor activity in multiple myeloma” (Eur J Med Chem, 2021).

Data set [1] addresses Estrogen receptor beta (Homo sapiens) (UniProt Q92731). As to the kind of experiment: Displacement of [3H]estradiol from human full length recombinant ERbeta expressed in baculovirus-infected Sf9 cells at 5 uM incubated for 120 mins by radiometric scintillation counting analysis. A digest of the protocol:
(§1)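 Radioligand competition binding to human ERα or ERβ, run as an outsourced panel assay. Readout is % inhibition of specific [3H]estradiol binding at 5.0 and 50 µM compound. Run in duplicate, and the mean of the duplicates is reported.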
(In general: Loss of bound radioactivity is the signal in a displacement assay; it reports binding, not function.)

The test system of data set [2] is OPM-2. The experiment in a line: Trapping activity at FGF in human OPM-2 cells assessed as inhibition of FGFR3 phosphorylation at 6 uM measured after 6 hrs by westernblot analysis. The data set is classed as cell-based. A digest of the protocol:
(§2)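 Cells cultured in RPMI1640 with 10% FBS and 2.0 mM glutamine, then treated 6 h with 6 µM compound. Washed in cold PBS and lysed in NP-40 buffer (20 mM Tris-HCl pH 8, 1 mM orthovanadate, protease inhibitors). Bradford used to normalize protein. Blots probed for phospho-FGFR3 (Y724), with β-actin or α-tubulin as loading control; percent inhibition read by densitometry.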

Data set [3] has as its target T1, Estrogen receptor (Homo sapiens) (UniProt P03372).
T1 sequence (whole entry): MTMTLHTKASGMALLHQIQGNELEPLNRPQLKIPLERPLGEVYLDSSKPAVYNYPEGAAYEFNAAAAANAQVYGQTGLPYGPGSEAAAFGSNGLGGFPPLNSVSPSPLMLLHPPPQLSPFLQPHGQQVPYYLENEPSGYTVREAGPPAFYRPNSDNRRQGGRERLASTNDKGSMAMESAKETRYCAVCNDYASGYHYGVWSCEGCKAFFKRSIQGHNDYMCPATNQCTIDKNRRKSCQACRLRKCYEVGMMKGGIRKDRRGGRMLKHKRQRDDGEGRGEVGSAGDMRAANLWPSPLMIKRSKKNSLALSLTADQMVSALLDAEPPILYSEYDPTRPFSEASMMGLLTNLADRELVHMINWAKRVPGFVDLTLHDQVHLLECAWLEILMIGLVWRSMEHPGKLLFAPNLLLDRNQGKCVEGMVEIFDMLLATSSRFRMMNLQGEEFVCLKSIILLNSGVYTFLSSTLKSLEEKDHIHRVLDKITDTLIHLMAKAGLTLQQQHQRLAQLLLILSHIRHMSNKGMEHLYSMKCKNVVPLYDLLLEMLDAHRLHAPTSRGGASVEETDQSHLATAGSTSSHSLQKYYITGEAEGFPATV
The experiment in a line: Displacement of [3H]estradiol from human full length recombinant ERalpha expressed in baculovirus-infected Sf9 cells at 5 uM incubated for 120 mins by radiometric scintillation counting analysis. The gist of the method:
as §1

In data set [4] the test system is U-266. As to the kind of experiment: Trapping activity at FGF in human U-266 cells assessed as inhibition of FGFR3 phosphorylation at 6 uM measured after 6 hrs by westernblot analysis. The data set is classed as cell-based. The gist of the method:
as §2

Data set [5] concerns the target Fibroblast growth factor 2 (Homo sapiens, UniProt P09038). As to the kind of experiment: Binding affinity to FGF2 (unknown origin) by sensor chip immobilization based surface plasmon resonance analysis.
The target of data set [6] is T1, Estrogen receptor (Homo sapiens). The experiment in a line: Displacement of [3H]estradiol from human full length recombinant ERalpha expressed in baculovirus-infected Sf9 cells at 50 uM incubated for 120 mins by radiometric scintillation counting analysis. The gist of the method:
as §1

Data set [7] relates to KMS-11. The experiment in a line: Antiproliferative activity against human KMS-11 cells assessed as reduction in cell viability incubated for 48 hrs by propidium iodide staining-based flow cytometric analysis. As to conditions: KMS-11, 48 h. The data set is classed as functional. A digest of the protocol: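 KMS-11 cells (maintained in RPMI1640 with 10% heat-inactivated FBS and 2.0 mM glutamine) exposed to increasing concentrations of compound for 48 h. Viable PI-negative cells counted by flow cytometry using the analyzer's absolute counting function. IC50 is the concentration giving 50% inhibition of proliferation, taken as the mean of at least 2 experiments run in triplicate.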
A general note: In flow cytometry, cells or beads pass a laser one at a time.

In data set [8] the target is Estrogen receptor beta (Homo sapiens) (UniProt Q92731). As to the kind of experiment: Displacement of [3H]estradiol from human full length recombinant ERbeta expressed in baculovirus-infected Sf9 cells at 50 uM incubated for 120 mins by radiometric scintillation counting analysis. The gist of the method:
as §1

Data set [9] concerns U-266. The experiment in a line: Antiproliferative activity against human U-266 cells assessed as reduction in cell viability incubated for 48 hrs by propidium iodide staining-based flow cytometric analysis. The data set is classed as functional. The following applies: U-266, 48 h. A digest of the protocol: (§3)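 Myeloma cells kept at low passage in RPMI1640 with 10% heat-inactivated FBS and 2.0 mM glutamine, Mycoplasma-tested, authenticated. Exposed to increasing concentrations of test compound for 48 h. Viable cells counted as propidium iodide-negative by flow cytometry with absolute counts. IC50 = concentration halving proliferation; mean of at least 2 experiments in triplicate.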

The test system of data set [10] is OPM-2. The experiment in a line: Antiproliferative activity against human OPM-2 cells assessed as reduction in cell viability incubated for 48 hrs by propidium iodide staining-based flow cytometric analysis. The data set is classed as functional. As to conditions: OPM-2, 48 h. The gist of the method: as §3
Data set [11] concerns RPMI-8226. The experiment in a line: Trapping activity at FGF in human RPMI-8226 cells assessed as inhibition of FGFR3 phosphorylation at 6 uM measured after 6 hrs by westernblot analysis. The data set is classed as cell-based. A digest of the protocol: as §2
Data set [12] has as its system KMS-11. The experiment in a line: Antitumor activity against human KMS-11 cells xenografted in NOD-SCID mouse assessed as tumor growth inhibition at 7.5 mg/kg, ip administered every other day measured at day 17 post-tumor implantation by caliper analysis. The data set is classed as functional, organism-based. The gist of the method:
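Female NOD/SCID mice, six to eight weeks old, injected s.c. with 5 × 10^6 KMS-11 cells in PBS. Once tumors were palpable (10 days), mice were randomized and given 7.5 mg/kg i.p. every other day, with DMSO as vehicle control; n = 5 per group. Tumor volume from caliper measurements, V = (D × d²)/2. Tumors excised and weighed at day 17.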

In data set [13] the test system is KMS-11. As to the kind of experiment: Trapping activity at FGF in human KMS-11 cells assessed as inhibition of FGFR3 phosphorylation at 6 uM measured after 6 hrs by western blot analysis. The data set is classed as cell-based. A digest of the protocol:
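KMS-11 cells treated for 6 h with compound at 6.0 µM, then lysed in NP-40 buffer containing orthovanadate and protease inhibitors. Phospho-FGFR3 detected by western blot with anti-phospho-Y724 antibody, using β-actin or α-tubulin as loading control. Result expressed as % inhibition of FGFR3 phosphorylation by densitometry.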
(Immunoblotting shows a protein as a band on a membrane.)

Data set [14] concerns RPMI-8226. As to the kind of experiment: Antiproliferative activity against human RPMI-8226 cells assessed as reduction in cell viability incubated for 48 hrs by propidium iodide staining-based flow cytometric analysis. The data set is classed as functional. As to conditions: RPMI-8226, 48 h. A digest of the protocol:
as §3

A short description of data set [15]: Total plasma concentration in NOD-SCID mouse at 7.5 mg/kg, ip measured after 90 mins by HPLC/MS/MS analysis. The data set is classed as ADME, organism-based. A digest of the protocol: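 A single 7.5 mg/kg i.p. dose given to eight-week-old NOD/SCID mice (n = 4). Blood collected at 90 min. Plasma treated with acetonitrile containing internal standard (1:2) to precipitate protein, centrifuged, and the supernatant analyzed by C18 gradient HPLC-MS/MS in ESI-negative MRM mode. Calibration in spiked blank plasma, linear over 1–1000 nM, LOQ 1 nM. Values are mean ± SEM.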

A short description of data set [16]: Drug metabolism in NOD-SCID mouse plasma assessed as (1R)-4,4,4-trifluoro-1-((3S,10R,13S,17S)-3-hydroxy-10,13-dimethyl-2,3,4,7,8,9,10,11,12,13,14,15,16,17-tetradecahydro-1H-cyclopenta[a]phenanthren-17-yl)-3-(trifluoromethyl)butane-1,3-diol formation at 7.5 mg/kg, ip measured after 90 mins by HPLC-MS/MS analysis. The data set is classed as ADME, organism-based. The following applies: in vivo, 1.5 h.

Molecules are shown by their SMILES. pIC50, pKd: −log10 of the molar value. The source made the active and inactive calls. No cut-off for these calls is given here.

Chain of Estrogen receptor beta (Homo sapiens) (Q92731 whole entry): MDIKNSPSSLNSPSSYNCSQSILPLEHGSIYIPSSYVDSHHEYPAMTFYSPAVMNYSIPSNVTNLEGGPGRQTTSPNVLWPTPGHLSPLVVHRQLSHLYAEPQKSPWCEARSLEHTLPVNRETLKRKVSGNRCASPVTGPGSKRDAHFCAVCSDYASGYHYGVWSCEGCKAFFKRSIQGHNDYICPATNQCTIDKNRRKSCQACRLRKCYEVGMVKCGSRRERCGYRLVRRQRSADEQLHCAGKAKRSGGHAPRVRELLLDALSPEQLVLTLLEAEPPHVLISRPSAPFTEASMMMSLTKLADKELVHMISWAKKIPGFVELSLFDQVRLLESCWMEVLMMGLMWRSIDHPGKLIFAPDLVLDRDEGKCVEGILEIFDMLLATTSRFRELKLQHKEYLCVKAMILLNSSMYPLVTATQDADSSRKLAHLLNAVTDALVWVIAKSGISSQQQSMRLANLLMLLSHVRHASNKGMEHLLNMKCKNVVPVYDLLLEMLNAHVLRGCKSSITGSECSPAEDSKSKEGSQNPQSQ
Chain of Fibroblast growth factor 2 (P09038 143-288 limits assumed): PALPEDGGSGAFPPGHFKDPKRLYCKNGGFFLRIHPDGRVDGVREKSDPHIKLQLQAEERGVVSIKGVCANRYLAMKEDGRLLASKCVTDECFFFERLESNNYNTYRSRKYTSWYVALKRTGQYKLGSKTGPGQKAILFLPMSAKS

For `C[C@]12CCC(=O)C[C@@H]1CC[C@@H]1[C@@H]2CC[C@]2(C)[C@@H]([C@H](O)CC(O)(C(F)(F)F)C(F)(F)F)CC[C@@H]12`, the inhibition – broadly, the change of the read-out against control, counted positive when it falls – in data set [1] turned out to be 4.3%; in data set [3], 0%; in data set [6], 0%; in data set [8], 17.6%; in [13], 99%. Besides, the outcome in [2], in data set [4], in data set [11] and in data set [12] was Active. In addition, in [5], the pKd (commonly the Kd on a negative log10 scale, so that one unit is a factor of ten) is 4.52. Moreover, the pIC50 – broadly, the negative decadic logarithm of the IC50, by convention in mol/L – in data set [7] is 5.62; in data set [9] it was 5.27; in [10], 5.18; in data set [14], 5.18. In [15], this compound returned a concentration at 1.5 h of 525 nM.

Take `C[C@]12CC[C@H]3[C@@H](CC=C4C[C@@H](OC(=O)CN)CC[C@@]43C)[C@@H]1CC[C@@H]2[C@@H](O)CC(O)(C(F)(F)F)C(F)(F)F`: the pIC50 in data set [7] was 5.25. Besides, the inhibition in data set [13] stood at 93%.

For the compound `C[C@]12CC[C@H]3[C@@H](CC=C4C[C@@H](O)CC[C@@]43C)[C@@H]1CC[C@@H]2[C@H](O)CC(O)(C(F)(F)F)C(F)(F)F`, the inhibition result in data set [13] was “inactive”. Also, the concentration at 1.5 h in data set [15] came out at 93.1 nM.

As for `C[C@]12CC[C@H]3[C@@H](CC=C4C[C@@H](OCCO)CC[C@@]43C)[C@@H]1CC[C@@H]2[C@H](O)CC(O)(C(F)(F)F)C(F)(F)F`, the pIC50 in [7] was 5.11. Moreover, in data set [13], the inhibition was 85%.

`C[C@]12CC[C@H]3[C@@H](CC=C4C[C@@H](O[C@@H]5O[C@H](CO)[C@@H](O)[C@H](O)[C@H]5O)CC[C@@]43C)[C@@H]1CC[C@@H]2[C@@H](O)CC(O)(C(F)(F)F)C(F)(F)F`: the pIC50 in data set [7] was 5.40. Further, the inhibition in data set [13] was 100%.

In the case of `C[C@]12CC[C@H]3[C@@H](CC=C4C[C@@H](OC(=O)CN)CC[C@@]43C)[C@@H]1CC[C@@H]2[C@H](O)CC(O)(C(F)(F)F)C(F)(F)F`, the inhibition in data set [1] came to 21.4%; in data set [3] it was 7.4%; in data set [6] it was 50%; in data set [8], 71.3%; in data set [13] it was 100%. In addition, the result in data set [2], in data set [4] and in data set [11] was Active. In addition, the pKd in data set [5] is 4.52. In addition, the pIC50 in data set [7] was 5.64; in data set [9] it was 5.16; in data set [10], 5.14; in [14], 5.14. In addition, in [16], the Drug metabolism result is listed as “Metabolite_Detected”. For the same compound, the outcome in data set [12] was inactive. The compound further showed a concentration at 1.5 h in data set [15] of 7.5 nM.

Regarding `C[C@]12CC[C@H](O)C[C@@H]1CC[C@@H]1[C@@H]2CC[C@]2(C)[C@@H]([C@@H](O)CC(O)(C(F)(F)F)C(F)(F)F)CC[C@@H]12`, the negative logarithm of the IC50 (pIC50) in data set [7] was 5.54. The inhibition in [13] came out at 89%.

For `C[C@]12CC[C@H]3[C@@H](CC=C4CC(=O)CC[C@@]43C)[C@@H]1CC[C@@H]2[C@@H](O)CC(O)(C(F)(F)F)C(F)(F)F`, in data set [7], the pIC50 was 5.47. Also, in data set [13], the inhibition is 91%.

For the compound `C[C@]12CC[C@H]3[C@@H](CC=C4C[C@@H](O)CC[C@@]43C)[C@@H]1CC[C@@H]2[C@@H](O)CC(O)(C(F)(F)F)C(F)(F)F`, the inhibition in [1] worked out at 74.9%; in data set [3], 60.8%; in data set [6], 83.3%; in [8], 91.9%; in [13] it was 81%. Besides, in data set [7], the pIC50 is 5.47. Besides, in [12], the outcome was Active. The same compound came in with a concentration at 1.5 h in data set [15] of 360 nM.
